Source: PubChem
This is a sample that favours compounds with a hit; in the whole collection about 1.9% have one here.
NOD2-RIPK2 inh – NOD2-RIPK2 protein interaction inhibition. CHO BLA complementation NOD2-RIPK2, CCF4 ratio. inhibition, % at 4.98 µM. 0.38% of 360,000 active. AID 624267; in the data active means inhibition above about 21%
TLR4 MyD88 comp – TLR4-MyD88 interaction inhibition in cells; O00206+Q99836; HeLa CL3-4 TLR4/MyD88 BLA complementation, FRET ratio; inhibition, % at 8.4 µM; 0.18% of 200,000 active; in the data active means inhibition above about 25%
NTR1 ag – activates human neurotensin receptor 1. P30989. NTR1-U2OS beta-arrestin-GFP spot imaging, agonist mode. activation, % at 20 µM. 0.17% of 330,000 active. AID 493036;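 active means activation at or above 40% of the spot to cytoplasm intensity ratio, with at least 20 cells analyzed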
Target sequence (P30989 whole entry, looked up): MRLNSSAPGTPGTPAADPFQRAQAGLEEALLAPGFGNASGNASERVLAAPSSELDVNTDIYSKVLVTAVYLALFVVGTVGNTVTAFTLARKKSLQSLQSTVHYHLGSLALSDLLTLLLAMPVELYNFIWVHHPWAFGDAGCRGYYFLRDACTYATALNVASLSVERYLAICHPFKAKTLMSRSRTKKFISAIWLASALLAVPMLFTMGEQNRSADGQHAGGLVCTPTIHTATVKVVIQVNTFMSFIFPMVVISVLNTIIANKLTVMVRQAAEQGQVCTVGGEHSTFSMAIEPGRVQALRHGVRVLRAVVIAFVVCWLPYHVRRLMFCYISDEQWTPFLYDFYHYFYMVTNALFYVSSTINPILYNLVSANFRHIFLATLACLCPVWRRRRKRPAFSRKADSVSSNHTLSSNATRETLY
MC4R antag cAMP – human MC4R antagonism in cAMP assay; 0.48% of 360,000 active; P32245; inhibition, % at 6.5 µM; MC4R-expressing cells, MTII-stimulated cAMP, LANCE TR-FRET;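 active means inhibition above its plate's cutoff, the mean of tested wells on that plate plus 3 SD, cut at about 29% in these data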
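Material: human MC4R-expressing U2OS cells. Probe or stimulus: Melanotan II challenge. Dosing: 6.5 µM single dose. Times: 30-min compound, 1-h challenge, 1-h detection, room temperature. Technique: TR-FRET with Eu-cAMP and labeled anti-cAMP, 671 nm. Replication: singlicate.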
TLR9-MyD88 block – TLR9-MyD88 interaction inhibition; inhibition, % at 4.98 µM; CHO BLA complementation TLR9-MyD88, CCF4 FRET ratio; Q9NR96+Q99836; 0.21% of 340,000 active; AID 504734;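 active means inhibition above the mean over all tested compounds plus 3 SD, cut at about 21% in these data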
MC4R ag barr – agonists of human melanocortin 4 receptor (MC4R) beta-arrestin; P32245; U2OS MC4R beta-arrestin complementation, luminescence; percent of melanotan II response, DMSO zero; activation, % at 8.9 µM; 0.98% of 360,000 active;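 active means activation above a per-plate cutoff, the mean activation of sample wells on that plate plus 3 SD, cut at about 8% in these data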
MC4R barr ag – human MC4R beta-arrestin agonism confirmation; 31% of 2,400 active; activation, % at 8.9 µM; shares compounds with MC4R ag barr; AID 602192; U2OS MC4R beta-arrestin recruitment, luminescence; scaled DMSO 0%, Melanotan II 100%;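 active means mean activation across replicates above the hit cutoff set in the earlier primary screen, cut at about 8% in these data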
MOR-DOR barr ag – OPRM1-OPRD1 heterodimer agonism counter-screen | activation, % at 9.2 µM | shares compounds with MC4R ag barr | 5.8% of 2,400 active | AID 602194 | U2OS PathHunter beta-arrestin, beta-gal luminescence; percent of deltorphin B response, DMSO zero;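 active means mean activation across replicates exceeds the hit threshold derived in the earlier primary screen, cut at about 18% in these data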
NOD2-RIPK2 conf – confirmation of human NOD2-RIPK2 interaction inhibitors. CHO cells, NOD2-RIPK2 BLA complementation, CCF4 FRET. inhibition, % at 4.98 µM. shares compounds with NOD2-RIPK2 inh. 70% of 1,200 active;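 active means mean inhibition across replicates above a set limit taken from the earlier primary screen, cut at about 21% in these data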
BLA counter – hits BLA reporter in NOD2-RIPK2 inhibitor counterscreen; 57% of 1,200 active; CHO BLA reporter, CCF4 FRET ratio; shares compounds with NOD2-RIPK2 inh; inhibition, % at 4.98 µM; AID 624371;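 active means mean inhibition above the low-control mean inhibition plus three low-control SD, cut at about 11% in these data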
A number is an active result; . = inactive; / = no result given.

SMILES	NOD2-RIPK2 inh	TLR4 MyD88 comp	NTR1 ag	MC4R antag cAMP	TLR9-MyD88 block	MC4R ag barr	NOD2-RIPK2 conf	BLA counter	others
ClCCN(CCCl)c1ccc(C=Cc2ccncn2)cc1	63	/	/	.	/	.	47	60
CN(C)C(=O)Oc1ccc(OCc2n(C)c3ccccc3[n+]2C)cc1	.	.	.	.	.	.	/	/
COc1cc(/C=C/[N+](=O)[O-])ccc1O	42.0	.	.	.	.	.	44.4	.
O=c1[nH]c2ccccc2c(=O)n1-c1ccc(Cl)cc1Cl	.	.	.	.	.	.	/	/
COc1ccc(-n2c(/C=C/c3ccc(O)c(OC)c3)nc3ccccc3c2=O)cc1	.	/	.	.	.	.	/	/
CCOc1cc(CNCCc2c[nH]c3ccccc23)cc(Cl)c1OCC	.	.	.	.	.	15	/	/	MC4R barr ag=17;MOR-DOR barr ag=.
CCN(CC)c1ccc(/C=C/[N+](=O)[O-])cc1	44	.	.	.	.	.	54	28
CCOc1c(Cl)cc(CNCCc2c[nH]c3ccccc23)cc1OC	.	.	.	.	.	.	/	/
CC(=O)OC1(C)CC(C)C(=O)C(C(O)CC2CC(=O)NC(=O)C2)C1 (stereo unspecified)	28.5	/	/	.	.	.	22.6	.
CC12CCC3C(CC=C4CC(O)CCC43C)C1C/C(=C\c1ccccc1F)C2=O (stereo unspecified)	.	.	.	.	.	27	/	/	MC4R barr ag=25;MOR-DOR barr ag=.
CC(O)C1C=CC=CC(=O)OC2CC3OC4C5OC5(C)CCC4(COC(=O)C4OC4(C)C(O)CO1)C2(C)C31CO1 (stereo unspecified)	29	/	/	.	.	.	21	.
CC(=O)OC1C(O)C(C)OC(OC2C(OC(=O)C3CCC4C(C3)OC3(CC(OC(=O)/C=C/c5ccccc5)C(C)CO3)C43CO3)OC(C)C(O)C2OC(C)=O)C1O (stereo unspecified)	23	/	/	.	.	.	28	.
O=C(O)c1ccc(NC(=O)N2C[C@H]3C[C@@H](C2)c2cccc(=O)n2C3)cc1	.	/	.	.	.	.	/	/
Clc1ccc(C[n+]2c(-c3ccccc3)cc(-c3ccccc3)cc2-c2ccccc2)cc1	.	/	.	.	.	16	/	/	MC4R barr ag=20;MOR-DOR barr ag=.
COC(=O)C1=C(c2ccc(OC)c(OC)c2)C[C@@H]2CC[C@H]1N2C(=O)NCCc1ccccc1	.	/	.	.	.	.	/	/
CCn1c(O)c(/C(C)=N/N2CCCCC2c2cccnc2)c(=O)[nH]c1=S (stereo unspecified)	.	.	.	.	.	.	/	/
CC1=CC2OC3CC4OC(=O)C=CC=CC(=O)OCCC(C)C(O)C(=O)OCC2(CC1O)C4(C)C31CO1 (stereo unspecified)	29	/	/	.	.	.	28	.
CCC(=NCc1cccnc1)c1c(O)n(Cc2ccccc2)c(=O)[nH]c1=O	.	.	.	.	.	.	/	/
COC(=O)C1=C(c2ccc(S(C)(=O)=O)cc2)C[C@@H]2CC[C@H]1N2C(=O)NCCO	.	/	.	.	.	.	/	/
CCOC(=O)[C@]12Cc3cc(OC)ccc3[C@H]1N(C1CCCCC1)C(=O)c1cc(OC)ccc12	40.0	/	/	/	/	/	25.6	.
